Counter-ions that a name gives are not always drawn. The source made the active and inactive calls. The rule behind the calls is not given here. Non-standard residues stand in square brackets, D forms with d. Residues, ends and D or L forms follow the SMILES beside them. *: point of attachment. Lys(Thioacetyl) = CC(=S)NCCCC[C@H](N)C(=O)O; AMC = Cc1cc(=O)oc2cc(N*)ccc12; Cbz = O=C(OCc1ccccc1)*; Propionyl = CCC(=O)*; Tfa = O=C(C(F)(F)F)*; Butyryl = CCCC(=O)*; NHiPr = CC(C)N*
What was measured:
[1] = molecular target: T1, NAD-dependent protein deacetylase sirtuin-2 (Homo sapiens) (UniProt Q8IXJ6); assay: Inhibition of human recombinant C-terminal His-tagged SIRT2 (50 to 356 residues) deacetylation activity in presence of substrate and NAD+ incubated for 60 mins measured after 90 mins by fluorescence assay
T1 sequence (whole entry): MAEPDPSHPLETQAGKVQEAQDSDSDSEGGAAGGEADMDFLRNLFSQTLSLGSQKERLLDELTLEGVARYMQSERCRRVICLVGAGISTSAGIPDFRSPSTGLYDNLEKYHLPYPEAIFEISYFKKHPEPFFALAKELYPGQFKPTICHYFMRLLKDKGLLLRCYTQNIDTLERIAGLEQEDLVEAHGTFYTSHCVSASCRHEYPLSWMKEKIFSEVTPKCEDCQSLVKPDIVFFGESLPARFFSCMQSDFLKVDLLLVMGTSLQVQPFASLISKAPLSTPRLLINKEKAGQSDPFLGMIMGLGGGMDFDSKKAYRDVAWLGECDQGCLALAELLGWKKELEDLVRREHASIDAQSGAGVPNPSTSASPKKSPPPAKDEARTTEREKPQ
Summary of the method: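 Recombinant SIRT2 (100 nM or 250 nM) incubated with fluorogenic thioacyl or oxo lysine-AMC substrates plus NAD+. Deacylation read by fluorescence. Two independent experiments in duplicate, standard deviation.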

HEK293 = assay: Inhibition of deacetylation activity in HEK293 cell lysate incubated with substrate for 2 hrs at 50 uM measured after 90 mins by fluorescence assay; assay type: functional, subcellular; conditions: Homo sapiens
Summary of the method: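 Fluorogenic thioacyl or acyl lysine-AMC substrates incubated with fresh HEK293 cell lysate (~65 μg). Deacylation measured by fluorescence. Two independent experiments in duplicate, standard deviation.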

[2] = molecular target: T2, NAD-dependent protein deacetylase sirtuin-1 (Homo sapiens) (UniProt Q96EB6); assay: Inhibition of human recombinant N-terminal GST-tagged SIRT1 (193 to 741 residues) expressed in Escherichia coli using Ac-Gln-Pro-Lys-Lys(Ac)-AMC (oxo-10) as substrate at 100 uM by fluorescence assay relative to control
T2 sequence (whole entry): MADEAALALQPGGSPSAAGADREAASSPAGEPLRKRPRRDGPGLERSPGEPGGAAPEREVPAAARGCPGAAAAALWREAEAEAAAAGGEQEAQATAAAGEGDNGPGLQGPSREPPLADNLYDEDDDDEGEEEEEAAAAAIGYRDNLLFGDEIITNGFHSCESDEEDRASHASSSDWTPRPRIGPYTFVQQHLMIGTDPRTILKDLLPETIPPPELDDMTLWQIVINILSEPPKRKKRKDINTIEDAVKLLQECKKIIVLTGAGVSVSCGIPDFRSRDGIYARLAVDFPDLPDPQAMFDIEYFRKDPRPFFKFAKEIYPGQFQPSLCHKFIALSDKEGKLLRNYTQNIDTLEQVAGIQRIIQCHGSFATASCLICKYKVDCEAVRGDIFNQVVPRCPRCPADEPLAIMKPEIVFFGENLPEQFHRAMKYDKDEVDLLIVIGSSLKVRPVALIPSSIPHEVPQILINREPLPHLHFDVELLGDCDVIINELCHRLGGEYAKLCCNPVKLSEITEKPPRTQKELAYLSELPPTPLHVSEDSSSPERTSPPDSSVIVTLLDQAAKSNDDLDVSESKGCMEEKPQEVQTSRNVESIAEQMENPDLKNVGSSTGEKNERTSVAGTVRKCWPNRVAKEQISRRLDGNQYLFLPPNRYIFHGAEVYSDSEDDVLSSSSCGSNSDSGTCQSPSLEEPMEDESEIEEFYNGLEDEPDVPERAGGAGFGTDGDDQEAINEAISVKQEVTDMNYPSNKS

[3] = molecular target: T1, NAD-dependent protein deacetylase sirtuin-2 (Homo sapiens); assay: Inhibition of human C-terminal His-tagged SIRT2 (50 to 356 residues) expressed in Escherichia coli using Ac-Gln-Pro-Lys-Lys(pro)-AMC (oxo-11) as substrate at 100 uM by fluorescence assay relative to control
[4] = molecular target: T2, NAD-dependent protein deacetylase sirtuin-1 (Homo sapiens); assay: Inhibition of human N-terminal GST-tagged SIRT1 (193 to 741 residues) expressed in Escherichia coli preincubated with NAD+ for 30 mins using Ac-Gln-Pro-Lys-Lys(Ac)-AMC (oxo-10) as substrate at 1 to 100 uM measured after 90 mins by fluorescence assay; conditions: dose microM 1-100, time 120.0 min
Summary of the method: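 Recombinant SIRT1 (100 nM) preincubated 30 min with compound, either with or without NAD+ (500 μM), before the fluorogenic deacetylation read-out. Single-dose %-inhibition. Two independent experiments in duplicate, standard deviation.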

[5] = molecular target: T3, NAD-dependent protein deacetylase sirtuin-3, mitochondrial (Homo sapiens) (UniProt Q9NTG7); assay: Inhibition of human N-terminal GST-tagged SIRT3 (102 to 399 residues) expressed in Escherichia coli using Ac-Gln-Pro-Lys-Lys(but)-AMC (oxo-12) as substrate at 100 uM by fluorescence assay relative to control
T3 sequence (whole entry): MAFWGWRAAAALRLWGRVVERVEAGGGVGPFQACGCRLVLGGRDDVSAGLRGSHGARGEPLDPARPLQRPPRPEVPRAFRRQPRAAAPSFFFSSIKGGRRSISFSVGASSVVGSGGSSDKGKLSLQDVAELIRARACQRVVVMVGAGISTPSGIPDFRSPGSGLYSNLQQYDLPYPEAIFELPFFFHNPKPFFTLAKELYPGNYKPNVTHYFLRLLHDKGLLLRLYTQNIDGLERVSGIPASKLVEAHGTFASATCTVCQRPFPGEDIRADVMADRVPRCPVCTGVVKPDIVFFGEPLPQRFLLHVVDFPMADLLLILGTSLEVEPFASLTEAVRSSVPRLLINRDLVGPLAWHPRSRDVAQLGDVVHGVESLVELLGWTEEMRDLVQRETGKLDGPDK

[6] = molecular target: T2, NAD-dependent protein deacetylase sirtuin-1 (Homo sapiens); assay: Inhibition of SIRT1 in HEK293 cells assessed as increase in p53 acetylation co-treated with TSA at 25 uM for 6 hrs by western blot analysis; assay type: cell-based
Summary of the method: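 HEK293 cells exposed 6 h to compound at 25 μM together with TSA (1 μM). Whole-cell lysates immunoblotted for Ac-p53 (K382) and total p53. Ratio Ac-p53/p53 normalized to DMSO control. Two independent experiments in duplicate, SEM.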

[7] = molecular target: T1, NAD-dependent protein deacetylase sirtuin-2 (Homo sapiens); assay: Inhibition of human recombinant C-terminal His-tagged SIRT2 (50 to 356 residues) deacetylation activity in presence of substrate and NAD+ at 15 uM incubated 15 to 60 mins by reversed-phase UPLC-MS analysis; conditions: time min 15-60
[8] = molecular target: T3, NAD-dependent protein deacetylase sirtuin-3, mitochondrial (Homo sapiens); assay: Inhibition of human recombinant N-terminal GST-tagged SIRT3 (102 to 399 residues) deacetylation activity in presence of substrate and NAD+ at 15 uM after 60 mins measured by reversed-phase UPLC-MS analysis relative to control
[9] = molecular target: T2, NAD-dependent protein deacetylase sirtuin-1 (Homo sapiens); assay: Inhibition of human recombinant N-terminal GST-tagged SIRT1 (193 to 741 residues) deacetylation activity in presence of substrate and NAD+ at 15 uM after 15 mins by reversed-phase UPLC-MS analysis relative to control; set-up: scale not given: the % may be the effect or the level left

inhibition [1] | inhibition [4] | inhibition [6] | SMILES | Activity (HEK293) | also measured
Active | – | – | CCC(=O)NCCCC[C@H](NC(=O)[C@H](CCCCN)NC(=O)[C@@H]1CCCN1C(=O)[C@H](CCC(N)=O)NC(C)=O)C(=O)Nc1ccc2c(C)cc(=O)oc2c1 (Ac-QPKK(Propionyl)-{AMC}) | Active | –
– | inactive | inactive | CC(C)NC(=O)[C@H](Cc1c[nH]c2ccccc12)NC(=O)[C@H](CCCCNC(=O)C(F)(F)F)NC(=O)OCc1ccccc1 (Cbz-Lys(Tfa)-Trp-NHiPr) | – | inhibition [2]: 24%; inhibition [3]: 3%; inhibition [5]: 5%
Active | – | – | CC(=O)NCCCC[C@H](NC(=O)[C@H](CCCCN)NC(=O)[C@@H]1CCCN1C(=O)[C@H](CCC(N)=O)NC(C)=O)C(=O)Nc1ccc2c(C)cc(=O)oc2c1 (Ac-QPKK(Ac)-{AMC}) | Active | –
– | – | – | CC(=O)N[C@@H](CCC(N)=O)C(=O)N1CCC[C@H]1C(=O)N[C@@H](CCCCN)C(=O)N[C@@H](CCCCNC(C)=S)C(=O)Nc1ccc2c(C)cc(=O)oc2c1 (Ac-QPK[Lys(Thioacetyl)]-{AMC}) | Active | –
Active | – | – | CCCC(=O)NCCCC[C@H](NC(=O)[C@H](CCCCN)NC(=O)[C@@H]1CCCN1C(=O)[C@H](CCC(N)=O)NC(C)=O)C(=O)Nc1ccc2c(C)cc(=O)oc2c1 (Ac-QPKK(Butyryl)-{AMC}) | Active | –
inactive | – | – | CC(=O)NCCCC[C@H](NC(=O)OCc1ccccc1)C(=O)N[C@@H](Cc1c[nH]c2ccccc12)C(=O)NC(C)C (Cbz-Lys(Ac)-Trp-NHiPr) | – | inhibition [7]: inactive; inhibition [8]: 54%; Activity [9]: > 80%
– | – | inactive | Cc1cc(C)nc(SCC(=O)Nc2ncc(Cc3cccc4ccccc34)s2)n1 | – | –
– | inactive | Active | NC(=O)C1CCCc2c1[nH]c1ccc(Cl)cc21 (stereo not drawn) | – | –
– | inactive | – | CC(C)NC(=O)[C@H](Cc1c[nH]c2ccccc12)NC(=O)[C@H](CCCCNC(=O)C(F)F)NC(=O)OCc1ccccc1 | – | inhibition [2]: 29%; inhibition [3]: 17%; inhibition [5]: 9%

Source: ChEMBL document CHEMBL4725432, “Dethioacylation by Sirtuins 1-3: Considerations for Drug Design Using Mechanism-Based Sirtuin Inhibition” (ACS Med Chem Lett, 2020)
